Measured values as given in ChEMBL document CHEMBL3861996, “Arylsulfonamide derivatives of (aryloxy)ethyl pyrrolidines and piperidines as α1-adrenergic receptor antagonist with uro-selective activity” (Bioorg Med Chem, 2016).

What was measured:
[1] = target: T1, Adrenergic receptor alpha-2 (Rattus norvegicus, UniProt P22086+P19328+P22909); assay: Displacement of [3H]-Clonidine from alpha2 adrenergic receptor in rat brain cerebral cortex membranes by liquid scintillation counting analysis; type: cell membranes, Membrane
T1 sequence (P22086 whole entry): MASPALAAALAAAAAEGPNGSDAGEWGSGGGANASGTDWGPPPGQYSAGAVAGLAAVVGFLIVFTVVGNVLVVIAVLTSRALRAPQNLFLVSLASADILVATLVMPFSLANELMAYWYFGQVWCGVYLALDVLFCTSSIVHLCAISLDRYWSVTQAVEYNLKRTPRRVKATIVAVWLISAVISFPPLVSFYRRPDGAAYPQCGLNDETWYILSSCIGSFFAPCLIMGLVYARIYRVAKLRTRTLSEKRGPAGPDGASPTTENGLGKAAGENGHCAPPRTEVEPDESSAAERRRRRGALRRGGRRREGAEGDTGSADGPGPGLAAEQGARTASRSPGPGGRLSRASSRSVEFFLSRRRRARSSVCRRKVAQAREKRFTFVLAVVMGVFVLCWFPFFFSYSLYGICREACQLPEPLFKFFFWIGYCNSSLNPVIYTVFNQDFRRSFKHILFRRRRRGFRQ
T1 sequence (P19328 whole entry): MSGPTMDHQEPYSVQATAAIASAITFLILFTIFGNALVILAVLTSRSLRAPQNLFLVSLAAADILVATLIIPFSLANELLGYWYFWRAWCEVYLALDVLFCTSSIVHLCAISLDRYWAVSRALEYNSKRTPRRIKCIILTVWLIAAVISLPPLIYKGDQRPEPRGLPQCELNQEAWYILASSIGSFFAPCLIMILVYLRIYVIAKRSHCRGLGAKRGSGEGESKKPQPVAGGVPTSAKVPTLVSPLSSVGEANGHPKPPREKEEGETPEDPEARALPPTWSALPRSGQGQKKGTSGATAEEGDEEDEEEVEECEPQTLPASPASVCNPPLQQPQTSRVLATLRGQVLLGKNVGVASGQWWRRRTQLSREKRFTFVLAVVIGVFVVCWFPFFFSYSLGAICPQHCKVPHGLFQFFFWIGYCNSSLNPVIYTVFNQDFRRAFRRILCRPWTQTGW
T1 sequence (P22909 whole entry): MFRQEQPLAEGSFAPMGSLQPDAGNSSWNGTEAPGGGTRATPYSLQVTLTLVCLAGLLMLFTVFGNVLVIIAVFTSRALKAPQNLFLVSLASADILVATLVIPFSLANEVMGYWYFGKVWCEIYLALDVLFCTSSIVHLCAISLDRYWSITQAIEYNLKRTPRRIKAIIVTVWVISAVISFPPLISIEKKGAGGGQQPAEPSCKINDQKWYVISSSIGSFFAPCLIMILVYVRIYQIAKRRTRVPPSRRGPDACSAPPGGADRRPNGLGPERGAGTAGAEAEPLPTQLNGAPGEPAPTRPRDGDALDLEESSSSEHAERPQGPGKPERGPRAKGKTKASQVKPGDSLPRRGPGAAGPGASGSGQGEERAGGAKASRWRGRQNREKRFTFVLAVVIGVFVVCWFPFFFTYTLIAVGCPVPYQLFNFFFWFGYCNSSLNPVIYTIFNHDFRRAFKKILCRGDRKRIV
How it was run: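 Rat cerebral cortex homogenized in ice-cold 50 mM Tris–HCl (pH 7.6), spun at 20,000 g for 20 min (0–4 °C), resuspended and spun again. Membranes incubated with 0.2 nM [3H]-prazosin (α1) or 2 nM [3H]-clonidine (α2) and seven to eight compound concentrations (10^-11 to 10^-4 M). Non-specific binding defined with 10 µM phentolamine (prazosin) or 10 µM clonidine (clonidine). Ended by GF/C filtration, counted by liquid scintillation. Run in duplicate; Ki from two independent experiments.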

[2] = target: 5-hydroxytryptamine receptor 7 (Homo sapiens) (UniProt P34969); assay: Displacement of [3H]-LSD from human 5-HT7 receptor expressed in CHO-K1 cell membranes at 10 uM after 2 hr by micro beta2 scintillation counting analysis; settings: 0.1 uM, in the assay text read “at 0.1 uM” for “at 10 uM”
How it was run: (§1)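 Membranes of CHO-K1 cells stably expressing human 5-HT1A or 5-HT7 receptor. Buffer 50 mM Tris–HCl, 0.1 mM EDTA, 10 mM MgCl2. Each compound screened at final 10 µM and 1 µM. Incubation at 37 °C, 1 h for 5-HT1A and 2 h for 5-HT7. Non-specific binding defined with 10 µM 5-HT (5-HT1A) or 10 µM methiothepine (5-HT7). Output is percent inhibition of specific binding.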

[3] = target: T2, 5-hydroxytryptamine receptor 1A (Homo sapiens) (UniProt P08908); assay: Displacement of [3H]-8-OH-DPAT from human 5-HT1A receptor expressed in CHO-K1 cell membranes at 1 uM after 1 hr by micro beta2 scintillation counting analysis; how it was run: as §1
T2 sequence (whole entry): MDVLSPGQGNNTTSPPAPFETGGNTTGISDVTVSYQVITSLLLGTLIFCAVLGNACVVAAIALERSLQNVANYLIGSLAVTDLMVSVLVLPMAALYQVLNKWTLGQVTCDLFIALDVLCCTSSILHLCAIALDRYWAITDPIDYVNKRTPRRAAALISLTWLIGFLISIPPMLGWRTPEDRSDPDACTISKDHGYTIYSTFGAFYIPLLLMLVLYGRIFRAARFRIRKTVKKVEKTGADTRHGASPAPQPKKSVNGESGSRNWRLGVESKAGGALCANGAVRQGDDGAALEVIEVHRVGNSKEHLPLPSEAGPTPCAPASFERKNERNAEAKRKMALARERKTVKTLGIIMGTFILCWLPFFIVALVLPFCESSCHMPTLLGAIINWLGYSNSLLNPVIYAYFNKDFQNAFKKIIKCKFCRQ

[4] = target: 5-hydroxytryptamine receptor 7 (Homo sapiens) (UniProt P34969); assay: Displacement of [3H]-LSD from human 5-HT7 receptor expressed in CHO-K1 cell membranes at 1 uM after 2 hr by micro beta2 scintillation counting analysis; how it was run: as §1
Rattus norvegicus [5] = assay: Hypotensive activity in normotensive anesthetized Wistar rat assessed as decrease in systolic blood pressure at 2 mg/kg, iv administered as single dose measured 60 mins post dose relative to control; type: functional; settings: 1 h
How it was run: (§2)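 Male Wistar rats (200–250 g), groups of six, anaesthetized with thiopental 70 mg/kg ip. Left carotid artery cannulated with heparinized saline-filled tubing for pressure recording. Compounds dissolved in water and given once iv. Blood pressure taken at 0 min (control) and over 60 min afterward. Data as mean ± SEM, analysed by one-way ANOVA with Dunnett's test against 0 min.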

Rattus norvegicus [6] = assay: Hypotensive activity in normotensive anesthetized Wistar rat assessed as decrease in systolic blood pressure at 5 mg/kg, iv administered as single dose measured 60 mins post dose relative to control; type: functional; settings: 1 h; how it was run: as §2
Rattus norvegicus [7] = assay: Hypotensive activity in normotensive anesthetized Wistar rat assessed as decrease in diastolic blood pressure at 2 mg/kg, iv administered as single dose measured 60 mins post dose relative to control; type: functional; settings: 1 h; how it was run: as §2
Rattus norvegicus [8] = assay: Hypotensive activity in normotensive anesthetized Wistar rat assessed as decrease in diastolic blood pressure at 5 mg/kg, iv administered as single dose measured 60 mins post dose relative to control; type: functional; settings: 1 h; how it was run: as §2

Sequence of 5-hydroxytryptamine receptor 7 (Homo sapiens) (P34969 whole entry): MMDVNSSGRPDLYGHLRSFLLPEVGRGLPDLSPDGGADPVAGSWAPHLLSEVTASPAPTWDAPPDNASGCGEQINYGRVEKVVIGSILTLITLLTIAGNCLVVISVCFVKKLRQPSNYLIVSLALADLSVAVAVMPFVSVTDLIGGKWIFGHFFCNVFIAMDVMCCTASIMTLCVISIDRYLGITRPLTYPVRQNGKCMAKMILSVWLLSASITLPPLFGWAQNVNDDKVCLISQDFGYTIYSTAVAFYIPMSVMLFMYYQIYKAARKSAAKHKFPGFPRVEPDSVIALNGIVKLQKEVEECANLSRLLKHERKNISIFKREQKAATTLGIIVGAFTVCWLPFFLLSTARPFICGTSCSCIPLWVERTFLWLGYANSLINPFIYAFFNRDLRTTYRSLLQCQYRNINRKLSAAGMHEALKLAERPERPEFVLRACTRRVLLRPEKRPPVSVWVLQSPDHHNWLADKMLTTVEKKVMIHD

| Structure (SMILES) | Ki [1] [nM] | inhibition [2] [%] | inhibition [3] [%] | inhibition [4] [%] | inhibition in vivo at 2 mg/kg (Rattus norvegicus [5]) [%] | inhibition in vivo at 5 mg/kg (Rattus norvegicus [6]) [%] | inhibition in vivo at 2 mg/kg (Rattus norvegicus [7]) [%] | inhibition in vivo at 5 mg/kg (Rattus norvegicus [8]) [%] |
| --- | --- | --- | --- | --- | --- | --- | --- | --- |
| COc1ccccc1OCCN1CCC(CNS(=O)(=O)c2cc(Cl)ccc2F)CC1 | 1345 |  |  |  |  |  |  |  |
| COc1ccc(S(=O)(=O)NCC2CCN(CCOc3ccccc3OC)CC2)cc1OC | 644 | 16 | 72 | 52 |  |  |  |  |
| CC(C)Oc1ccccc1OCCN1CCC(CNS(=O)(=O)c2cccc(Cl)c2F)CC1 | 1212 | 45 | 59 | 90 | 7 | 2 to 5 |  |  |
| COc1ccc(S(=O)(=O)NC2CCN(CCOc3ccccc3OC)CC2)cc1OC | 2140 |  |  |  |  |  |  |  |
| CC(C)Oc1ccccc1OCCN1CCC(CNS(=O)(=O)c2cccc3cccnc23)CC1 | 947 | 51 | 61 | 91 |  |  |  |  |
| COc1ccccc1OCCN1CCC(CNS(=O)(=O)c2cccc(Cl)c2F)CC1 | 678 |  |  |  |  |  |  |  |
| COc1ccccc1OCCN1CCC(CNS(=O)(=O)c2cncc3ccccc23)CC1 | 695 | 54 | 78 | 89 |  |  |  |  |
| COc1ccccc1OCCN1CCC(NS(=O)(=O)c2cncc3ccccc23)CC1 | 297 | 41 | 69 | 87 | 4 to 10 | 6 to 11 | 4 to 8 | 2 to 8 |
| COc1ccccc1OCCN1CCC(CNS(=O)(=O)c2cccc(Cl)c2)CC1 | 439 |  |  |  |  |  |  |  |
